What is called IC50 is the concentration at which inhibition is half-maximal.

The structures appear in SMILES notation. Numbered stars: 1 amine (or outer) side, 2 acyl side, 3 side chain; on linkers, the order of the positions; unused ones are H or OH. Square brackets hold non-standard residues; d marks the D form. Peptide text beside a SMILES is read from it. * marks the point of attachment. ξ: configuration not given here. Sta(3ξ) = CC(C)C[C@H](N[*:1])C(O)CC(=O)[*:2]; X4 = CC(C)C[C@H](N*)C(O)C[C@H](C(N)=O)C(C)C; X5 = CC(C)C[C@@H](CN[C@H](C(N)=O)C(C)C)N*; X1 = CC(C)CC(N[*:1])C(O)CC(=O)[*:2]; X3 = CC(C)CC(N[*:1])C(O)C(=O)[*:2]; Ile(3ξ) = CCC(C)[C@H](N)C(=O)O; X2 = CC(C)CC(N*)C(O)CC(N)=O; Cbz = O=C(OCc1ccccc1)*; Boc = CC(C)(C)OC(=O)*; For = O=C*

Assay [1] concerns the target Renin (Sus scrofa). Put plainly: In vitro inhibitory activity towards porcine kidney renin.
In assay [2] the target is T1, Renin (Homo sapiens, UniProt P00797).
T1 sequence (P00797 whole entry): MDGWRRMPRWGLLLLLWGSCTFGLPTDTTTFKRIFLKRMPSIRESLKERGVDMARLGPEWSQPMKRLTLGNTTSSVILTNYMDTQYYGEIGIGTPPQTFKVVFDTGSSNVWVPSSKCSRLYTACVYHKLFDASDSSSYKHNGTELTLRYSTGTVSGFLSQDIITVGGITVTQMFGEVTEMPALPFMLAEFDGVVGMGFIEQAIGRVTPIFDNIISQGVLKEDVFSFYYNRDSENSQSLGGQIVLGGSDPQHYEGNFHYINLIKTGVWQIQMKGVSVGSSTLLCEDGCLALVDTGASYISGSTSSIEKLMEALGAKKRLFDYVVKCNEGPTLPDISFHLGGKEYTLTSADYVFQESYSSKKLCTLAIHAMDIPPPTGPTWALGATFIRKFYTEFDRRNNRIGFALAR
The assay is described as follows: In vitro inhibitory activity against human plasma renin. The format is cell-free. The gist of the method: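 Reconstituted lyophilized human plasma with 0.1% EDTA, plus PMSF and maleate buffer (pH 6.0). Inhibitor added in 1.0% Tween 80/water vehicle. Angiotensin I generated for 90 min at 37 °C and measured by RIA.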

Regarding `CC(C)CC(NC(=O)[C@@H](N)Cc1cnc[nH]1)C(O)CC(=O)N[C@@H](CC(C)C)C(=O)N[C@@H](Cc1ccccc1)C(N)=O` (some centres undefined), half-maximal inhibition in assay [1] (IC50) was put at 370000 nM.
In assay [2], `CC[C@H](C)[C@H](NC(=O)[C@@H](C[C@H](O)[C@H](CC(C)C)NC(=O)[C@H](Cc1c[nH]cn1)N(C)C(=O)[C@H](Cc1ccccc1)NC(=O)[C@@H]1CCCN1C(=O)OC(C)(C)C)C(C)C)C(=O)NCc1ccccn1` displayed an IC50 of 0.11 nM.
As for `CC(=O)N[C@H](Cc1c[nH]c2ccccc12)C(=O)N1CCC[C@H]1C(=O)N[C@@H](Cc1ccccc1)C(=O)N[C@@H](Cc1c[nH]cn1)C(=O)N[C@@H](Cc1ccccc1)C(=O)N[C@@H](Cc1ccccc1)C(=O)N[C@H](C(=O)N[C@@H](Cc1cn(C=O)c2ccccc12)C(N)=O)C(C)C`, it took 5000 nM to reach half-maximal inhibition in assay [2] (IC50).
Turning to `CC(=O)N[C@@H](Cc1cn(C=O)c2ccccc12)C(=O)N1CCC[C@H]1C(=O)N[C@@H](Cc1ccccc1)C(=O)N[C@@H](Cc1cnc[nH]1)C(=O)N[C@@H](Cc1ccccc1)C(=O)N[C@@H](Cc1ccccc1)C(=O)N[C@H](C(=O)N[C@@H](Cc1cn(C=O)c2ccccc12)C(N)=O)C(C)C`, in assay [2], 500 nM corresponded to half-maximal inhibition (IC50).
On the same count and under the same terms, for `CC[C@H](C)[C@H](NC(=O)CC(O)[C@H](CC(C)C)NC(=O)[C@H](Cc1c[nH]cn1)NC(=O)[C@H](Cc1ccccc1)NC(=O)[C@@H]1CCCN1C(=O)[C@@H](Cc1cn(C=O)c2ccccc12)NC(C)=O)C(N)=O` (some centres undefined) the value was 14 nM; for `CC[C@H](C)[C@H](NC(=O)[C@@H](NC[C@H](CC(C)C)NC(=O)[C@H](Cc1c[nH]cn1)NC(=O)[C@H](Cc1ccccc1)NC(=O)[C@@H]1CCCN1C(=O)[C@H](Cc1c[nH]cn1)NC(=O)[C@@H]1CCCN1)C(C)C)C(=O)N[C@@H](Cc1c[nH]cn1)C(=O)N[C@@H](CCCCN)C(=O)O`, 10 nM.
For `CC[C@H](C)[C@H](NC(=O)CC(O)[C@H](CC(C)C)NC(=O)[C@H](Cc1cnc[nH]1)NC(=O)[C@H](Cc1ccccc1)NC(=O)[C@@H]1CCCN1C(=O)[C@H](Cc1cn(C=O)c2ccccc12)NC(C)=O)C(N)=O` (some centres undefined), the IC50 in assay [2] worked out at 0.1 nM.
The same measure, in the same setting: to `CC(=O)N[C@H](Cc1c[nH]cn1)C(=O)N1CCC[C@H]1C(=O)N[C@@H](Cc1ccccc1)C(=O)N[C@@H](Cc1ccccc1)C(=O)N[C@H](C(=O)N[C@@H](Cc1cn(C=O)c2ccccc12)C(N)=O)C(C)C` belongs about 100000 nM; to `CC(=O)N[C@H](Cc1cn(C=O)c2ccccc12)C(=O)N1CCC[C@H]1C(=O)N[C@@H](Cc1ccccc1)C(=O)N[C@@H](Cc1cnc[nH]1)C(=O)N[C@@H](Cc1ccccc1)C(=O)N[C@@H](Cc1ccccc1)C(=O)N[C@H](C(=O)N[C@@H](Cc1cn(C=O)c2ccccc12)C(N)=O)C(C)C`, over 100000 nM; to `CC(=O)N[C@@H](Cc1c[nH]cn1)C(=O)N[C@@H](Cc1ccccc1)C(=O)N[C@@H](Cc1cn(C=O)c2ccccc12)C(=O)N[C@@H](Cc1ccccc1)C(=O)N[C@@H](Cc1ccccc1)C(=O)N[C@H](C(=O)N[C@@H](Cc1cn(C=O)c2ccccc12)C(N)=O)C(C)C` (Ac-HFW(For)FFVW(For)-NH2), over 100000 nM.
The same measure, in the same setting: to `CC(=O)N[C@@H](Cc1cnc[nH]1)C(=O)N1CCC[C@H]1C(=O)N[C@@H](Cc1ccccc1)C(=O)N[C@@H](Cc1cnc[nH]1)C(=O)N[C@@H](Cc1ccccc1)C(=O)N[C@@H](Cc1ccccc1)C(=O)N[C@H](C(=O)N[C@@H](Cc1cn(C=O)c2ccccc12)C(N)=O)C(C)C` (Ac-HPFHFFVW(For)-NH2) belongs 8300 nM; to `CC[C@H](C)[C@H](NC(=O)CC(O)[C@H](CC(C)C)NC(=O)[C@H](Cc1cnc[nH]1)NC(=O)[C@H](Cc1ccccc1)NC(=O)[C@@H]1CCCN1C(=O)[C@H](Cc1cnc[nH]1)NC(C)=O)C(N)=O` (some centres undefined) (Ac-HPFH[Sta(3ξ)]I-NH2), 6.8 nM.
Same read-out and setting: to `CC(=O)N[C@@H](Cc1cn(C=O)c2ccccc12)C(=O)NCC(=O)N[C@@H](Cc1ccccc1)C(=O)N[C@@H](Cc1cnc[nH]1)C(=O)N[C@@H](Cc1ccccc1)C(=O)N[C@@H](Cc1ccccc1)C(=O)N[C@H](C(=O)N[C@@H](Cc1cn(C=O)c2ccccc12)C(N)=O)C(C)C` (Ac-W(For)GFHFFVW(For)-NH2) belongs over 100000 nM; to `CC(=O)N[C@@H](Cc1cn(C=O)c2ccccc12)C(=O)N1CCC[C@H]1C(=O)N[C@@H](Cc1ccccc1)C(=O)N[C@@H](Cc1cnc[nH]1)C(=O)NC(CC(C)C)C(O)CC(N)=O` (some centres undefined) (Ac-W(For)PFH-X2), 3.8 nM; to `CC(=O)N[C@@H](Cc1cn(C=O)c2ccccc12)C(=O)N1CCC[C@H]1C(=O)N[C@@H](Cc1ccccc1)C(=O)N[C@@H](Cc1c[nH]cn1)C(=O)N[C@@H](CC(C)C)C(O)C[C@H](C(N)=O)C(C)C` (some centres undefined) (Ac-W(For)PFH-X4), 0.31 nM.
With `CC(=O)N[C@@H](Cc1cn(C=O)c2ccccc12)C(=O)N1CCC[C@H]1C(=O)N[C@@H](Cc1ccccc1)C(=O)N[C@@H](Cc1c[nH]cn1)C(=O)N[C@H](CN[C@H](C(N)=O)C(C)C)CC(C)C` (Ac-W(For)PFH-X5), in assay [2], the IC50 stood at 21 nM.
Still for that read-out and setting: for `CC(=O)N[C@@H](Cc1cn(C=O)c2ccccc12)C(=O)N1CCC[C@H]1C(=O)N[C@@H](Cc1ccccc1)C(=O)N[C@@H](Cc1c[nH]cn1)C(=O)N[C@@H](Cc1ccccc1)C(=O)N[C@@H](Cc1ccccc1)C(N)=O` (Ac-W(For)PFHFF-NH2) the value was over 100000 nM; for `CC(=O)N[C@@H](Cc1cn(C=O)c2ccccc12)C(=O)N1CCC[C@H]1C(=O)N[C@@H](Cc1ccccc1)C(=O)N[C@@H](Cc1cnc[nH]1)C(=O)N[C@@H](Cc1ccccc1)C(=O)N[C@@H](Cc1ccccc1)C(=O)N[C@H](C(N)=O)C(C)C` (Ac-W(For)PFHFFV-NH2), 2100 nM.
Same read-out and setting: for `CC(=O)N[C@@H](Cc1cn(C=O)c2ccccc12)C(=O)N1CCC[C@H]1C(=O)N[C@@H](Cc1ccccc1)C(=O)N[C@@H](Cc1c[nH]cn1)C(=O)NC(CC(C)C)C(O)CC(=O)N[C@H](C(N)=O)C(C)C` (some centres undefined) (Ac-W(For)PFH[X1]V-NH2) the value was 0.53 nM.
As to `CC(=O)N[C@@H](Cc1cn(C=O)c2ccccc12)C(=O)N1CCC[C@H]1C(=O)N[C@@H](Cc1ccccc1)C(=O)N[C@@H](Cc1cnc[nH]1)C(=O)NC(CC(C)C)C(O)CC(=O)N[C@H](C(=O)N[C@@H](Cc1cn(C=O)c2ccccc12)C(N)=O)C(C)C` (some centres undefined) (Ac-W(For)PFH[X1]VW(For)-NH2), in assay [2], it took 0.38 nM to reach half-maximal inhibition (IC50).
Consider `CC[C@H](C)[C@H](NC(=O)CC(O)[C@H](CC(C)C)NC(=O)[C@H](Cc1c[nH]cn1)NC(=O)[C@H](Cc1ccccc1)NC(=O)[C@@H]1CCCN1C(=O)[C@H](Cc1c[nH]c2ccccc12)NC(C)=O)C(N)=O` (some centres undefined) (Ac-WPFH[Sta(3ξ)]I-NH2), for which inhibition in assay [2] was half-maximal at 1.6 nM (IC50).
In assay [2], `CC[C@H](C)[C@H](NC(=O)C(O)C(CC(C)C)NC(=O)[C@H](Cc1c[nH]cn1)NC(=O)[C@H](Cc1ccccc1)NC(=O)[C@@H]1CCCN1C(=O)[C@H](CCCN=C(N)N)NC(=O)[C@H](CCCN=C(N)N)NC(=O)OCc1ccccc1)C(=O)N[C@@H](Cc1c[nH]cn1)C(=O)N[C@@H](CCCCNC(=O)OC(C)(C)C)C(=O)OC` (some centres undefined) (Cbz-RRPFH[X3]IHK(Boc)-OMe) yielded an IC50 of 1 nM.
The same measure, in the same setting: for `CCC(C)[C@H](NC(=O)CC(O)C(CC(C)C)NC(=O)[C@H](Cc1c[nH]cn1)NC(=O)[C@H](Cc1ccccc1)NC(=O)[C@@H]1CCCN1C=O)C(N)=O` (some centres undefined) (For-PFH[X1][Ile(3ξ)]-NH2) the value was 31 nM.
Take `CC(C)CC(NC(=O)[C@H](Cc1c[nH]cn1)NC(=O)[C@H](Cc1ccccc1)NC(=O)[C@@H]1CCCN1)C(O)CC(=O)N[C@@H](CC(C)C)C(=O)N[C@@H](Cc1ccccc1)C(N)=O` (some centres undefined) (H-PFH[X1]LF-NH2): it took 200 nM to reach half-maximal inhibition in assay [1] (IC50).

Source of the values: ChEMBL document CHEMBL1123947, “Design, structure-activity, and molecular modeling studies of potent renin inhibitory peptides having N-terminal Nin-For-Trp (Ftr): angiotensinogen congeners modified by P1-P1' Phe-Phe, Sta, Leu psi[CH(OH)CH2]Val or leu psi[CH2NH]Val substitutions” (J Med Chem, 1988).
